# Cneo AK release – Cryptococcus neoformans cell lysis inducers, primary screen, AK release luminescence, single concentration | C. neoformans lysis, adenylate kinase release luminescence, 4 h; normalised: neutral wells 0, clomiphene wells 100 | lysis activity, % at 15 µM | actives 0.2% (n = 360,000);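 active means mean lysis activity across replicates of at least 80%, whatever share of replicates individually reach that level; inactive means mean lysis activity below 80%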
#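 Material: C. neoformans cells; Schedule: 4 h static compound exposure, 37 °C, read 1 h post-reagent; Measured by: adenylate kinase release luminescence; Read-out: signal increase indicating cell lysis; Controls: Clomiphene as positive lysis control.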
# ERp5 block – inhibitors of ERp5-driven insulin aggregation, primary screen, biochemical, turbidity, absorbance 650 nm, single point. actives 0.05% (n = 350,000). inhibition, % at 9.99 µM. 90 min. Protein disulfide-isomerase A6 (Homo sapiens), Q15084;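 active means mean replicate inhibition above about 25%, with every replicate also reaching it, limit read from the data, passing the limit was not always enough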
# miR-122 sensor – miR-122 Renilla sensor signal increase in Huh7, primary screen, miR-122 inhibitor project, cell-based, single point, plate reader; Huh7 miR-122 Renilla luciferase sensor, 48 h; neutral wells = 0, positive control = 100; activation (reporter increase), % at 12.5 µM; actives 0.3% (n = 340,000);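 active means mean replicate activation score at least 90 and every replicate individually at or above 90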;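 further: higher luciferase means less miR-122 activity so hits act as miR-122 inhibitors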
# PglD DTNB – C. jejuni PglD acetyltransferase inhibitors, primary screen, biochemical, DTNB colorimetric, single point | UDP-N-acetylbacillosamine N-acetyltransferase PglD (Campylobacter jejuni) | purified PglD enzyme, DTNB colorimetric CoA detection | inhibition, % at 12.5 µM | actives 0.098% (n = 360,000) | AID 602405, 2012; in the data active means inhibition above about 16%, passing the limit was not always enough
# PvdQ acylase – P. aeruginosa PvdQ acylase inhibitors, primary screen, biochemical, fluorescence, plate reader and imaging, single point | inhibition, % at 10 µM | actives 0.063% (n = 340,000) | purified PvdQ acylase | PvdQ acylase [Pseudomonas aeruginosa LESB58]; in the data active means inhibition above about 30%, passing the limit was not always enough;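 further: 0% = vehicle neutral wells and 100% = reference inhibitor wells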
# PDI inh – inhibitors of human PDI, primary screen, biochemical, turbidity, single point, plate reader; inhibition, % at 10 µM; AID 588391, 2011; PDI insulin aggregation turbidity, A650, 90 min; actives 0.052% (n = 350,000); Protein disulfide-isomerase (Homo sapiens), P07237;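 active means mean inhibition across replicates of 30% or more, whatever share of single replicates reach that level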
# Target sequence (P07237 whole entry, looked up): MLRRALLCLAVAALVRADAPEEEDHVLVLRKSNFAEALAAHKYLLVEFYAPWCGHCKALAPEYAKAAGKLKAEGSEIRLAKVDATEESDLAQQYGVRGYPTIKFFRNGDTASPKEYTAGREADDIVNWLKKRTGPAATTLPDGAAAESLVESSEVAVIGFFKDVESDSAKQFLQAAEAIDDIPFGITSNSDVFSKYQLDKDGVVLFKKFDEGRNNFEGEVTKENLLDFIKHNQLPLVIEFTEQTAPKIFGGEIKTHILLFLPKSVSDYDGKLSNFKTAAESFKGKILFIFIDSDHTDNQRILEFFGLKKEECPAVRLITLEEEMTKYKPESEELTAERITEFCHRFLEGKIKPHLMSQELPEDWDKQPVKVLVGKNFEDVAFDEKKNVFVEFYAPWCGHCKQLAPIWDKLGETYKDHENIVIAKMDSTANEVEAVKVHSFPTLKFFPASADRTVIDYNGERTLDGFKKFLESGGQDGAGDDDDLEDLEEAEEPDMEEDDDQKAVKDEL
# Numbers without * were called inactive; . = not tested or not shown; [ ] = another dose, or the depositor's remark. Only some compounds are listed: those with a hit (about 0.58% of all), similar ones and a draw of the others.
SMILES,Cneo AK release,ERp5 block,miR-122 sensor,PglD DTNB,PvdQ acylase,PDI inh
O=S(=O)(c1ccc(Cl)cc1)N1CCC2(CC1)OCCN2S(=O)(=O)c1cccs1,.,2,135*,.,-15,7
COc1ccc(S(=O)(=O)Nc2cc3c4c(oc3c3ccccc23)CCCC4=O)cc1,2,.,127*,4,-4,0
O=C(CCCNC(=O)c1ccc(Cl)cc1)Nc1ncccc1O,1,3,-6,-3,12,-4
C[C@@H]1CCCCO[C@@H](CN(C)Cc2ccc(C(F)(F)F)cc2)[C@@H](C)CN([C@@H](C)CO)C(=O)c2cc(NS(=O)(=O)c3cn(C)cn3)ccc2O1,91*,-1,26[16.7 µM],-3,.,.
O=C(NC[C@H]1N[C@H](CO)[C@@H]1c1ccccc1)C1CCCC1,6,-3,125*[16.7 µM],7,.,.
COc1ccc(NC(=O)N(C)C[C@H]2OCCCC[C@@H](C)Oc3ccc(NC(=O)c4ccccc4)cc3C(=O)N([C@H](C)CO)C[C@H]2C)cc1,83*,1,44[16.7 µM],2,.,.
CS(=O)(=O)N1[C@@H](C#N)[C@@H](c2ccccc2-c2ccccc2)[C@@H]1CO,.,2,.,.,.,.
O=C(NC1CCCC1)N1CCCCN2[C@H](CO)[C@@H](c3ccc(-c4cncnc4)cc3)[C@H]2C1,106*,2,45[16.7 µM],3,.,.
S=C(NCc1cccs1)Nc1cccc(Cl)c1,.,-3,220*,.,7,-2
COc1cc(NS(=O)(=O)c2ccc(NC(=O)c3ccco3)cc2)nc(OC)n1,2,.,2,-4,10,9
CN=C1S/C(=C\c2ccc(Cl)cc2)C(=O)N1C,.,1,-2,.,14,0
COc1ccccc1C#Cc1cnc2c(c1)C(=O)N([C@H](C)CO)C[C@H](C)[C@@H](CN(C)S(=O)(=O)c1cn(C)cn1)O2,-2,-2,-3,-1,.,-4
CC(C)n1nc(C(=O)Nc2cccc(S(=O)(=O)NCc3ccco3)c2)c2ccccc2c1=O,.,-27,99*,.,1,-10
CCCNC(=O)N1C[C@H](C)[C@@H](OC)CN(C)C(=O)c2cc(NC(=O)CC)ccc2OC[C@@H]1C,0,-2,.,0,.,.
CCC(=O)N1CCc2cc(S(=O)(=O)NCCCN3CCN(Cc4ccccc4)CC3)ccc21,2,.,-1,0,-22,-6
CC1CCN(S(=O)(=O)N2CCC(C(=O)NCCc3ccccc3)CC2)CC1,0,-1,143*,1,-11,0
O=C(CNC(=O)c1ccc(Br)o1)Nc1ccc(N2CCCCCC2)cc1,4,2,5,-4,-9,-4
O=C(Nc1ccccc1)N1CCCCN2[C@H](CO)[C@H](c3ccc(C#CC4CC4)cc3)[C@H]2C1,1,2,4[16.7 µM],-7,.,.
Cc1noc(C)c1S(=O)(=O)Nc1ccc2c(c1)C(=O)N([C@H](C)CO)C[C@@H](C)[C@@H](CN(C)Cc1ccc3c(c1)OCO3)OCCCC[C@H](C)O2,3,0,-16[16.7 µM],-2,.,.
C[C@H](CO)N1C[C@H](C)[C@H](CN(C)S(=O)(=O)c2cn(C)cn2)Oc2ncc(C#Cc3ccccc3)cc2C1=O,-5,36*,-6[16.7 µM],-1,.,.
Cn1c(CO)cnc1SCc1ccc(Cl)cc1,0,.,0,26*,-11,1
O=C(Nc1ccc(F)cc1)N1C[C@H]2[C@@H](c3ccccc31)[C@H](CO)N2C(=O)Cc1ccncc1,-6,5,-5[16.7 µM],1,.,.
COCC(=O)Nc1ccc2c(c1)C(=O)N(C)[C@H]1CC[C@@H](CC(=O)O)O[C@H]1CO2,1,.,262*[16.7 µM],1,.,.
C[C@@H]1CN([C@@H](C)CO)S(=O)(=O)c2ccc(-c3cncnc3)cc2O[C@@H]1CN(C)C,2,-2,11[16.7 µM],1,.,.
C[C@H]1CN([C@@H](C)CO)C(=O)c2cc(-c3ccccc3)cnc2O[C@@H]1CN(C)C(=O)c1ccccn1,105*,6,-1[16.7 µM],-42,.,.
SMILES,Cneo AK release,ERp5 block,miR-122 sensor,PglD DTNB,PvdQ acylase,PDI inh
COc1cccc(S(=O)(=O)Nc2ccc3c(c2)[C@H]2C[C@H](CC(=O)NCc4cccc(F)c4)O[C@@H](CO)[C@H]2O3)c1,94*,0,30[16.7 µM],3,.,.
CCN(CC)S(=O)(=O)c1cc(C(=O)N(C)CC(=O)Nc2ccc(Cl)cc2)ccc1Cl,.,5,168*,.,-4,-18
CC=Cc1ccc2n(c1=O)C[C@@H]1[C@@H](CO)[C@H](C(=O)N3CCOCC3)N(CC3CC3)[C@H]21 (mixture of isomers),47,0,.,1,.,.
CC(C)CNS(=O)(=O)c1cc2c3c(c1)CCC(=O)N3CCC2,0,-2,93*,-3,3,6
OCc1ccccc1-c1ccc2nncn2c1,2,2,-2,8,.,1
C[C@@H]1CN([C@@H](C)CO)C(=O)c2cc(NC(=O)Nc3ccc(C(F)(F)F)cc3)ccc2O[C@H]1CN(C)Cc1ccc(C(F)(F)F)cc1,-2,2,-1[16.7 µM],-1,.,.
C[C@H]1CCCCO[C@H](CN(C)C(=O)CCCN(C)C)[C@@H](C)CN([C@@H](C)CO)C(=O)c2cc(NC(=O)c3ccccc3)ccc2O1,-1,0,2[16.7 µM],0,.,.
O=C(NCC[C@@H]1CC[C@@H](NC(=O)C2CCCCC2)[C@H](CO)O1)c1cc(Cl)cc(Cl)c1,-6,2,.,5,.,.
CO[C@H]1CN(C)C(=O)c2cc(NC(C)=O)ccc2OC[C@H](C)N(Cc2cccc(F)c2)C[C@@H]1C,87*,-4,.,-1,.,.
CS(=O)(=O)N1[C@H](CO)[C@@H](c2ccccc2)C12CN(C(=O)C1CC1)C2,.,-1,.,.,.,.

# Assay outcomes as filed in PubChem.
